pIC50: −log10 of the molar value. “And” between values parts separate entries of the source, which are not always exact repeats. Equal entries are not always repeated.
Columns and labels:
T47D = test: Cytotoxicity against human T47D cells assessed as cell growth at 0.001 uM after 48 hrs by sulforhodamine B assay; format: functional; conditions: read-out: Activity
NCI-H23 = test: Cytotoxicity against human NCI-H23 cells assessed as cell growth at 0.001 uM after 48 hrs by sulforhodamine B assay; format: functional; conditions: NCI-H23, 48 h, read-out: Activity
A498 [1] = test: Growth inhibition of human A498 cells after 48 hrs by sulforhodamine B assay; format: functional, cell-based; conditions: A498, 48 h; for CC50: read-out: LC50 (the source's name)
Procedure, shortened: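 Five-dose SRB assay. Cells in RPMI 1640 with 5% FBS and 2 mM L-glutamine were seeded at 5,000–40,000 cells/well, with a TCA-fixed time-zero plate (Tz) taken at 24 h. Compound stocks were in DMSO, serially diluted 10-fold or ½-log to five concentrations, and incubated 48 h at 37 °C. Plates were stained with SRB and read at 515 nm. IC₅₀ was taken where [(Ti−Tz)/(C−Tz)]×100 = 50.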

SN12C = test: Growth inhibition of human SN12C cells after 48 hrs by sulforhodamine B assay; format: functional, cell-based; conditions: for CC50: read-out: LC50 (the source's name)
Procedure, shortened: (§1)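 Cells grown in RPMI 1640 with 5% FBS and 2 mM L-glutamine, seeded at 5,000–40,000 cells/well according to doubling time. After 24 h, time-zero plates are TCA-fixed. Five concentrations (10-fold or ½log dilutions, DMSO stocks) are applied for 48 h at 37 °C, 5% CO₂. Cells are TCA-fixed, SRB-stained and read at 515 nm. IC₅₀ is taken from [(Ti−Tz)/(C−Tz)]×100 = 50.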

A498 [2] = test: Cytotoxicity against human A498 cells assessed as cell growth at 0.001 uM after 48 hrs by sulforhodamine B assay; format: functional; conditions: A498, 48 h, read-out: Activity
Procedure, shortened: (§2)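 Cells grown in RPMI 1640 with 5% FBS and 2 mM L-glutamine, seeded at 5,000–40,000 cells/well by doubling time. Time-zero plates TCA-fixed after 24 h. Five concentrations (10-fold or half-log dilutions from DMSO stock) added; 48 h at 37 °C, 5% CO2. Cold TCA fixation (final 10%, 60 min, 4 °C), 0.4% SRB stain, dye solubilized in 10 mM trizma base, A515.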

OVCAR-8 [3] = test: Cytotoxicity against human OVCAR8 cells assessed as cell growth at 0.001 uM after 48 hrs by sulforhodamine B assay; format: functional; conditions: OVCAR-8, 48 h, read-out: Activity
OVCAR-3 = test: Cytotoxicity against human OVCAR-3 cells assessed as cell growth at 0.01 uM after 48 hrs by sulforhodamine B assay; format: functional; conditions: OVCAR-3, 48 h, read-out: Activity
IGROV-1 = test: Cytotoxicity against human IGROV1 cells assessed as cell growth at 100 nM after 48 hrs by sulforhodamine B assay; format: functional; conditions: IGROV-1, 48 h, read-out: Activity
KM12 [4] = test: Cytotoxicity against human KM12 cells assessed as cell growth at 0.01 uM after 48 hrs by sulforhodamine B assay; format: functional; conditions: KM12, 48 h, read-out: Activity
CAKI-1 [5] = test: Cytotoxicity against human Caki1 cells assessed as cell growth at 1 uM after 48 hrs by sulforhodamine B assay; format: functional; conditions: CAKI-1, 48 h, read-out: Activity; procedure, shortened: as §2
OVCAR-5 = test: Growth inhibition of human OVCAR5 cells after 48 hrs by sulforhodamine B assay; format: functional, cell-based; conditions: OVCAR-5, 48 h; for CC50: read-out: LC50 (the source's name); procedure, shortened: as §1
NCI-H460 = test: Cytotoxicity against human NCI-H460 cells assessed as cell growth at 0.001 uM after 48 hrs by sulforhodamine B assay; format: functional; conditions: NCI-H460, 48 h, read-out: Activity
KM12 [6] = test: Cytotoxicity against human KM12 cells assessed as cell growth at 1 uM after 48 hrs by sulforhodamine B assay; format: functional; conditions: KM12, 48 h, read-out: Activity
SNB-19 [7] = test: Cytotoxicity against human SNB19 cells assessed as cell growth at 100 nM after 48 hrs by sulforhodamine B assay; format: functional; conditions: SNB-19, 48 h, read-out: Activity
OVCAR-4 = test: Cytotoxicity against human OVCAR4 cells assessed as cell growth at 100 nM after 48 hrs by sulforhodamine B assay; format: functional; conditions: OVCAR-4, 48 h, read-out: Activity
786-0 = test: Cytotoxicity against human 786-0 cells assessed as cell growth at 1 uM after 48 hrs by sulforhodamine B assay; format: functional; conditions: 786-0, 48 h, read-out: Activity; procedure, shortened: as §2
MDA-MB-468 = test: Cytotoxicity against human MDA-MB-468 cells assessed as cell growth at 100 nM after 48 hrs by sulforhodamine B assay; format: functional; conditions: MDA-MB-468, 48 h, read-out: Activity
CAKI-1 [8] = test: Cytotoxicity against human Caki1 cells assessed as cell growth at 0.001 uM after 48 hrs by sulforhodamine B assay; format: functional; conditions: CAKI-1, 48 h, read-out: Activity; procedure, shortened: as §2
SNB-19 [9] = test: Cytotoxicity against human SNB19 cells assessed as cell growth at 10 uM after 48 hrs by sulforhodamine B assay; format: functional; conditions: SNB-19, 48 h, read-out: Activity
OVCAR-8 [10] = test: Growth inhibition of human OVCAR8 cells after 48 hrs by sulforhodamine B assay; format: functional, cell-based; conditions: for CC50: read-out: LC50 (the source's name); procedure, shortened: as §1
SNB-75 [11] = test: Growth inhibition of human SNB75 cells after 48 hrs by sulforhodamine B assay; format: functional, cell-based; conditions: for CC50: read-out: LC50 (the source's name); procedure, shortened: as §1
NCI/ADR-RES = test: Growth inhibition of human NCI/ADR-RES cells after 48 hrs by sulforhodamine B assay; format: functional, cell-based; conditions: for CC50: read-out: LC50 (the source's name); procedure, shortened: as §1
UO-31 = test: Cytotoxicity against human UO31 cells assessed as cell growth at 0.001 uM after 48 hrs by sulforhodamine B assay; format: functional; conditions: UO-31, 48 h, read-out: Activity
MDA-MB-231 = test: Cytotoxicity against human MDA-MB-231 cells assessed as cell growth at 100 nM after 48 hrs by sulforhodamine B assay; format: functional; conditions: MDA-MB-231, 48 h, read-out: Activity
SNB-75 [12] = test: Cytotoxicity against human SNB75 cells assessed as cell growth at 10 uM after 48 hrs by sulforhodamine B assay; format: functional; conditions: SNB-75, 48 h, read-out: Activity
MOLT-4 = test: Growth inhibition of human MOLT4 cells after 48 hrs by sulforhodamine B assay; format: functional, cell-based; conditions: MOLT-4, 48 h; for CC50: read-out: LC50 (the source's name); procedure, shortened: as §1
A498 [13] = test: Cytotoxicity against human A498 cells assessed as cell growth at 10 uM after 48 hrs by sulforhodamine B assay; format: functional; conditions: A498, 48 h, read-out: Activity; procedure, shortened: as §2
NCI-H522 = test: Cytotoxicity against human NCI-H522 cells assessed as cell growth at 10 uM after 48 hrs by sulforhodamine B assay; format: functional; conditions: NCI-H522, 48 h, read-out: Activity
[14] = Homo sapiens, NCI/ADR-RES, 48 h

CC(=O)c1ccccc1-c1ccc(-c2ccnc(NC(=O)Nc3cc(N4CCOCC4)cc(C(F)(F)F)c3)n2)cn1
growth at 0.001 µM (T47D): 106%
growth at 0.001 µM (NCI-H23): 98%
GI50 (A498 [1]): 13 µM
pIC50 (A498 [1]): < 4.00
TGI (A498 [1]): > 100 µM
CC50 (A498 [1]): > 100 µM
GI50 (SN12C): 1.27 µM
pIC50 (SN12C): < 4.00
TGI (SN12C): > 100 µM
CC50 (SN12C): > 100 µM
growth at 0.001 µM (A498 [2]): 85%
growth at 0.001 µM (OVCAR-8 [3]): 92%
growth at 0.01 µM (OVCAR-3): 95%
growth at 0.1 µM (IGROV-1): 87%
growth at 0.01 µM (KM12 [4]): 98%
growth at 1 µM (CAKI-1 [5]): 58%
GI50 (OVCAR-5): > 100 µM
pIC50 (OVCAR-5): < 4.00
TGI (OVCAR-5): > 100 µM
CC50 (OVCAR-5): > 100 µM
growth at 0.001 µM (NCI-H460): 109%
growth at 1 µM (KM12 [6]): 86%
growth at 0.1 µM (SNB-19 [7]): 95%
growth at 0.1 µM (OVCAR-4): 92%
growth at 1 µM (786-0): 55%
growth at 0.1 µM (MDA-MB-468): 103%
growth at 0.001 µM (CAKI-1 [8]): 97%
growth at 10 µM (SNB-19 [9]): 26%
TGI (OVCAR-8 [10]; Homo sapiens, OVCAR-8, 48 h): > 100 µM
CC50 (OVCAR-8 [10]; Homo sapiens, OVCAR-8, 48 h): > 100 µM
IC50 (OVCAR-8 [10]; ovcar-8): Not Active
TGI (SNB-75 [11]): 100 µM and 27.5 µM
GI50 (SNB-75 [11]; Homo sapiens, SNB-75, 48 h): 38.7 µM
pIC50 (SNB-75 [11]; Homo sapiens, SNB-75, 48 h): 5.27
CC50 (SNB-75 [11]; Homo sapiens, SNB-75, 48 h): > 100 µM
TGI (NCI/ADR-RES; [14]): > 100 µM
CC50 (NCI/ADR-RES; [14]): > 100 µM
IC50 (NCI/ADR-RES; nci/adr-res): Not Active
growth at 0.001 µM (UO-31): 85%
growth at 0.1 µM (MDA-MB-231): 84%
growth at 10 µM (SNB-75 [12]): -45%
GI50 (MOLT-4): > 100 µM
pIC50 (MOLT-4): < 4.00
TGI (MOLT-4): > 100 µM
CC50 (MOLT-4): > 100 µM
growth at 10 µM (A498 [13]): 98%
growth at 10 µM (NCI-H522): 40%

CC(=O)Nc1cccc(-c2ccc(-c3ccnc(NC(=O)Nc4cc(C(F)(F)F)cc(C(F)(F)F)c4)n3)cn2)c1.Cl
growth at 0.001 µM (T47D): 89%
growth at 0.001 µM (NCI-H23): 91%
GI50 (A498 [1]): 6.13 µM
pIC50 (A498 [1]): 5.21
TGI (A498 [1]): 22.2 µM
CC50 (A498 [1]): 59.2 µM
GI50 (SN12C): 9.29 µM
pIC50 (SN12C): 5.03
TGI (SN12C): 23.8 µM
CC50 (SN12C): 57.7 µM
growth at 0.001 µM (A498 [2]): 95%
growth at 0.001 µM (OVCAR-8 [3]): 102%
growth at 0.01 µM (OVCAR-3): 105%
growth at 0.1 µM (IGROV-1): 89%
growth at 0.01 µM (KM12 [4]): 99%
growth at 1 µM (CAKI-1 [5]): -7%
GI50 (OVCAR-5): 11.8 µM
pIC50 (OVCAR-5): 4.93
TGI (OVCAR-5): 24.5 µM
CC50 (OVCAR-5): 50.8 µM
growth at 0.001 µM (NCI-H460): 95%
growth at 1 µM (KM12 [6]): -10%
growth at 0.1 µM (SNB-19 [7]): 90%
growth at 0.1 µM (OVCAR-4): 61%
growth at 1 µM (786-0): 25%
growth at 0.1 µM (MDA-MB-468): 47%
growth at 0.001 µM (CAKI-1 [8]): 108%
growth at 10 µM (SNB-19 [9]): -88%
GI50 (OVCAR-8 [10]; Homo sapiens, OVCAR-8, 48 h): 2.07 µM
TGI (OVCAR-8 [10]; Homo sapiens, OVCAR-8, 48 h): 5.93 µM
pIC50 (OVCAR-8 [10]; Homo sapiens, OVCAR-8, 48 h, read-out: IC50): 5.68
CC50 (OVCAR-8 [10]; Homo sapiens, OVCAR-8, 48 h): 26.4 µM
GI50 (SNB-75 [11]; Homo sapiens, SNB-75, 48 h): 10.9 µM
pIC50 (SNB-75 [11]; Homo sapiens, SNB-75, 48 h): 4.96
TGI (SNB-75 [11]; Homo sapiens, SNB-75, 48 h): 30.5 µM
CC50 (SNB-75 [11]; Homo sapiens, SNB-75, 48 h): 85.8 µM
GI50 (NCI/ADR-RES; [14]): 3.66 µM
TGI (NCI/ADR-RES; [14]): 47.4 µM
pIC50 (NCI/ADR-RES; Homo sapiens, NCI/ADR-RES, 48 h, read-out: IC50): 5.44
CC50 (NCI/ADR-RES; [14]): > 100 µM
growth at 0.001 µM (UO-31): 90%
growth at 0.1 µM (MDA-MB-231): 77%
growth at 10 µM (SNB-75 [12]): -57%
GI50 (MOLT-4): 1.98 µM
pIC50 (MOLT-4): 5.70
TGI (MOLT-4): > 100 µM
CC50 (MOLT-4): > 100 µM
growth at 10 µM (A498 [13]): -77%
growth at 10 µM (NCI-H522): -73%
